Hits are enriched below; roughly 3.1% of the tested compounds scored in any of these assays.
SENP6 block – SENP6 protease inhibition | Q9GZR1 | Recombinant SENP6 catalytic domain, aminoluciferin luminescence | inhibition, % at 10 µM | 330,000 tested, 1.8% active | AID 2599;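 active = inhibition above about 50% at the single tested dose, limit read from the data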
UBC13 polyUb – inhibitors of human UBC13 polyubiquitin chain formation | 330,000 tested, 0.47% active | AID 485273 | inhibition, % at 20 µM | P61088 | TR-FRET; in the data active = inhibition above about 45%, passing the limit was not always enough
Target sequence (P61088 whole entry, looked up): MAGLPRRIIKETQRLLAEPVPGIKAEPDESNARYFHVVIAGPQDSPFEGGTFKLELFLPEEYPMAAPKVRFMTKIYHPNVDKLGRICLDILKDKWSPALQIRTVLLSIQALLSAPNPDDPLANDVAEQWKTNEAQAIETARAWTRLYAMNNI
SENP8 block-1 – SENP8 protease inhibition. purified SENP8, Z-RLRGG-aminoluciferin cleavage, luminescence. AID 2540. inhibition, % at 10 µM. 330,000 tested, 1.2% active. Q96LD8; in the data active = inhibition above about 50%
SENP7 inh – SENP7 protease inhibition. Q9BQF6. inhibition, % at 5 µM. recombinant SENP7, Z-RLRGG-aminoluciferin luminescence, 40 min. 330,000 tested, 1.5% active;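 active = inhibition above about 50% at the single test dose, limit read from the data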
Target sequence (Q9BQF6 706-1050 limits assumed): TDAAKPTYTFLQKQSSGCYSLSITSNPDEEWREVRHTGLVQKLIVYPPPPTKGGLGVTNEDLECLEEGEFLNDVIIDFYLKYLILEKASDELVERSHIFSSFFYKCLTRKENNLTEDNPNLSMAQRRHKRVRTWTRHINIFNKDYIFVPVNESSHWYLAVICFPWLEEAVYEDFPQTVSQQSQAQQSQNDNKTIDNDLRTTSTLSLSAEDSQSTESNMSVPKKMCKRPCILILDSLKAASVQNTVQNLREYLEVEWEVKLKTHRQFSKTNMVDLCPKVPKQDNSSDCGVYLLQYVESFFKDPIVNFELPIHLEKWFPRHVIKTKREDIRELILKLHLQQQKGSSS
SENP8 block-2 – blocks human SENP8 cleavage of Nedd8 substrate | Q96LD8 | recombinant SENP8, Nedd8 substrate fluorescence | inhibition, % at 20 µM | 360,000 tested, 0.64% active; in the data active = inhibition mostly above about 40%, no sharp cut-off; inactive = mostly below about 27%
Apaf-1 inh – inhibitors of human Apaf-1 apoptosome; reconstituted apoptosome caspase-3 activity, DEVD-Rh110 fluorescence; inhibition, % at 20 µM; 330,000 tested, 0.71% active; active = inhibition of at least 40% at 20 µM
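Assay system – apoptosome proteins · Medium – Hepes buffer, pH 7.5 · Also added – cytochrome c with DEVD-Rh110 · Timing – 30 min compound preincubation, 50 min activation, room temperature · Detection – Rh110 fluorescence, excitation 480 nm, emission 540 nm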
SENP8 confirm – confirmation of human SENP8 protease inhibitors. shares compounds with SENP7 inh. Recombinant SENP8, Z-RLRGG-aminoluciferin luminescence, 60 min. inhibition, % at 12.5 µM. 6,200 tested, 40% active. AID 488912;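 active = mean inhibition across replicates above about 50%, limit read from the data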
SENP6 conf – human SENP6 inhibition, confirmed | shares compounds with SENP7 inh | recombinant SENP6, Z-RLRGG-aminoluciferin luminescence | inhibition, % at 12.5 µM | 6,200 tested, 58% active | AID 488915
SENP7 conf – confirmation of human SENP7 protease inhibitors; shares compounds with SENP7 inh; recombinant SENP7, Z-RLRGG-aminoluciferin luminescence, 40 min; inhibition, % at 12.5 µM; 6,200 tested, 69% active; AID 488917
Casp3 select – selectivity test for SENP inhibitors: human caspase-3 inhibition; shares compounds with SENP7 inh; purified caspase-3, Z-DEVD-aminoluciferin luminescence, 60 min; inhibition, % at 12.5 µM; 6,200 tested, 60% active;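 active = mean inhibition above about 50%, limit read from the data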
Target sequence (P42574 28-227 limits assumed): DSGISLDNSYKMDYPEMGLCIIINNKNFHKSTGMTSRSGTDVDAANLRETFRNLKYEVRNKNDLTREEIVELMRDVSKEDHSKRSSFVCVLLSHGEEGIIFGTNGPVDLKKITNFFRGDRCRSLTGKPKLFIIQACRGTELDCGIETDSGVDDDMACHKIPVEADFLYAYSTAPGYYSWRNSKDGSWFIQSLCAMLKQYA
SENP luc ctr – luminescence interference (SENP counter-screen) | shares compounds with SENP7 inh | Pre-incubated SENP8/Z-RLRGG-aminoluciferin, luciferase luminescence interference | inhibition, % at 12.5 µM | 6,200 tested, 39% active | AID 488919;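 active = mean inhibition above about 50% when retested at one dose, limit read from the data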
Of the large screens only hits and unclear results are named; the others gave an inactive call (follow-up assays come after a bar, where shown).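 Rule for the calls, unless noted: active = mean inhibition above about 50% in the one-dose retest (limit read from the data); inactive = the rest.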

COc1ccc(Cl)cc1N=Cc1c(O)n(C)c(=O)n(C)c1=O	none
CN(C)C(=O)Oc1ccc(OC(=O)c2ccccc2)cc1	SENP6 block 90.0, SENP8 block-1 80.7 | SENP8 confirm 64.9 | SENP6 conf 89.3 | SENP7 conf 98.2 | Casp3 select 92.5 | SENP luc ctr 50.9
O=P(/C=C1\OCc2ccccc21)(Oc1ccccc1)Oc1ccccc1	none (no result: SENP6 block, UBC13 polyUb, SENP8 block-1, SENP7 inh, Apaf-1 inh)
CN1CC=C(/C=C/c2ccc(-c3ccccc3)cc2)CC1	SENP6 block 85.9, SENP8 block-1 75.6, SENP7 inh 81.5 (no result: SENP8 block-2) | SENP8 confirm 71.6 | SENP6 conf 87.6 | SENP7 conf 97.3 | Casp3 select 87.7 | SENP luc ctr 71.7
COc1ccc(OC)c(N2C(=O)NC(=O)/C(=C/c3ccc([N+](=O)[O-])s3)C2=O)c1	SENP6 block 55.0, SENP8 block-2 62.9 | SENP8 confirm inactive | SENP6 conf inactive | SENP7 conf inactive | Casp3 select inactive | SENP luc ctr inactive
O=C(c1ccco1)N1Cc2ccccc2-n2nncc2C1	none (no result: SENP6 block, UBC13 polyUb, SENP8 block-1, SENP7 inh, Apaf-1 inh)
CN1C(=O)C(=Cc2ccccc2Oc2ccc(Cl)cc2)C(=O)N(C)C1=O	none
CNC(=O)Oc1cccc(-c2cn3cc(Cl)ccc3n2)c1	SENP6 block 85.3, SENP8 block-1 83.2, SENP7 inh 83.2 | SENP8 confirm 92.4 | SENP6 conf 94.7 | SENP7 conf 101.7 | Casp3 select 94.8 | SENP luc ctr 92.0
Cc1ccc(NC(=O)c2snnc2C)cc1Cl	SENP6 block 64.8, SENP7 inh 60.2 | SENP8 confirm inactive | SENP6 conf inactive | SENP7 conf 82.8 | Casp3 select 63.5 | SENP luc ctr 61.3
Clc1cccc(Cl)c1NC1=NCCS1	none (no result: SENP6 block, UBC13 polyUb, SENP8 block-1, SENP7 inh, Apaf-1 inh)
CCOC(=O)c1ccccc1NC(=O)c1c(O)[nH]c(=O)[nH]c1=O	none
O=P1(NCCCl)OCCC(OO)N1CCCl (stereo not drawn)	none (no result: SENP6 block, UBC13 polyUb, SENP8 block-1, SENP7 inh, Apaf-1 inh)
COC[C@H]1OC(=O)c2coc3c2[C@@]1(C)C1=C(C3=O)[C@@H]2CCC(=O)[C@@]2(C)C[C@H]1OC(C)=O	none (no result: SENP6 block, UBC13 polyUb, SENP8 block-1, SENP7 inh, Apaf-1 inh)
CCOC(=O)c1ccc(NC(=O)c2c(O)[nH]c(=O)[nH]c2=O)cc1	SENP6 block 82.9, SENP8 block-1 66.2, SENP7 inh 71.9 | SENP8 confirm inactive | SENP6 conf inactive | SENP7 conf inactive | Casp3 select inactive | SENP luc ctr inactive
CN1C(=O)C(=Cc2ccccc2OCc2ccc(Cl)cc2)C(=O)N(C)C1=O	SENP6 block 75.1, SENP7 inh 63.8 | SENP8 confirm inactive | SENP6 conf 57.2 | SENP7 conf 76.2 | Casp3 select 51.9 | SENP luc ctr 69.8
COc1ccc(-c2ccc3c(c2)CN(C(=O)NC2CCCCC2)Cc2cnnn2-3)cc1	none (no result: SENP6 block, UBC13 polyUb, SENP8 block-1, SENP7 inh, Apaf-1 inh)
Cc1ccc(NC(=O)N2CC2)cc1NC(=O)N1CC1	none (no result: SENP6 block, UBC13 polyUb, SENP8 block-1, SENP7 inh, Apaf-1 inh)
COc1ccccc1N=Cc1c(O)n(C)c(=O)n(C)c1=O	SENP6 block 63.0, SENP7 inh 55.8 | SENP8 confirm inactive | SENP6 conf inactive | SENP7 conf 73.3 | Casp3 select inactive | SENP luc ctr 59.4
CN1CC[C@@]2(C)c3cc(O)ccc3N(C)C2O1 (stereo partly drawn)	SENP6 block 57.1, Apaf-1 inh 92.4 | SENP8 confirm inactive | SENP6 conf 55.7 | SENP7 conf inactive | Casp3 select inactive | SENP luc ctr inactive
COc1ccc(Cc2nccc3cc(OC)c(OC)cc23)cc1OC	SENP6 block 63.9, SENP8 block-2 55.4 | SENP8 confirm inactive | SENP6 conf inactive | SENP7 conf inactive | Casp3 select inactive | SENP luc ctr inactive
COc1ccc(C2=CC(c3ccc4c(c3)OCO4)c3c(c4ccccc4oc3=O)O2)cc1OC (stereo not drawn)	none (no result: SENP6 block, UBC13 polyUb, SENP8 block-1, SENP7 inh, Apaf-1 inh)
CCOc1ccc(NC(=O)c2c(O)[nH]c(=O)[nH]c2=O)cc1	SENP6 block 74.4, SENP8 block-1 59.0, SENP7 inh 80.0 | SENP8 confirm 71.3 | SENP6 conf 58.8 | SENP7 conf 94.9 | Casp3 select 83.9 | SENP luc ctr inactive
CC(O)C1C=CC=CC(=O)OC2CC3OC4C5OC5(C)C(O)CC4(COC(=O)C(O)C(C)CCO1)C2(C)C31CO1 (stereo not drawn)	none (no result: SENP6 block, UBC13 polyUb, SENP8 block-1, SENP7 inh, Apaf-1 inh)
c1ccc2c(NC3=NCCS3)cccc2c1	SENP6 block 76.2, SENP8 block-1 87.6, SENP7 inh 61.3 | SENP8 confirm inactive | SENP6 conf inactive | SENP7 conf inactive | Casp3 select inactive | SENP luc ctr inactive
CCC(C)(O)C(=O)OC1C(=O)OC2CC3C(C)=CC(O)C(O)C3(C)C3C4(O)OCC23C1C(C)C4O (stereo not drawn)	none (no result: SENP6 block, UBC13 polyUb, SENP8 block-1, SENP7 inh, Apaf-1 inh)
O=C(Nc1ccc(Cl)c(Cl)c1)c1ccco1	SENP6 block 56.5, SENP8 block-1 51.2 | SENP8 confirm 59.6 | SENP6 conf 57.6 | SENP7 conf 85.0 | Casp3 select inactive | SENP luc ctr inactive
COc1cc2c(ccc3c4cc(OC)c(OC)cc4c[n+](C)c23)cc1O	none (no result: SENP6 block, UBC13 polyUb, SENP8 block-1, SENP7 inh, Apaf-1 inh)
Clc1ccccc1Nc1ncnc(-n2cccc2)n1	SENP6 block 81.5, SENP8 block-1 64.0, SENP7 inh 71.6 | SENP8 confirm 67.1 | SENP6 conf 68.0 | SENP7 conf 91.1 | Casp3 select 59.6 | SENP luc ctr inactive
Cc1ccccc1-n1c(O)c(/C=N/NC(=O)c2ccccc2O)c(=O)[nH]c1=S	none
Nc1c2c(nc3sc4c(c13)CCCC4)CCCCC2	SENP6 block 81.0, SENP8 block-1 69.3, SENP7 inh 71.7 | SENP8 confirm inactive | SENP6 conf inactive | SENP7 conf inactive | Casp3 select 50.1 | SENP luc ctr inactive
O=C(N/N=C/c1c(O)n(C2CC2)c(=S)[nH]c1=O)c1ccccc1O	SENP6 block 81.5, SENP8 block-1 82.9, SENP7 inh 82.6 | SENP8 confirm 88.4 | SENP6 conf 85.5 | SENP7 conf 94.6 | Casp3 select 87.4 | SENP luc ctr inactive
COc1ccc(N/N=C/c2c(O)n(-c3cccc(C)c3)c(=O)[nH]c2=O)cc1	none
O=C(c1cccnc1)N1Cc2ccccc2-n2nncc2C1	none (no result: SENP6 block, UBC13 polyUb, SENP8 block-1, SENP7 inh, Apaf-1 inh)
O=C(/C=C/c1ccccc1)N1Cc2ccccc2-n2nncc2C1	none (no result: SENP6 block, UBC13 polyUb, SENP8 block-1, SENP7 inh, Apaf-1 inh)
O=c1oc2ccccc2c(O)c1C(c1ccc([N+](=O)[O-])cc1)c1c(O)c2ccccc2oc1=O	none (no result: SENP6 block, UBC13 polyUb, SENP8 block-1, SENP7 inh, Apaf-1 inh)
Cc1cccc(N/N=C/c2c(O)[nH]c(=S)[nH]c2=O)c1	SENP8 block-1 83.7 | SENP8 confirm 93.9 | SENP6 conf 94.5 | SENP7 conf 100.9 | Casp3 select 96.4 | SENP luc ctr 58.4
